Experimental data from ChEMBL document CHEMBL4396918, “Identification of a potent small-molecule inhibitor of bacterial DNA repair that potentiates quinolone antibiotic activity in methicillin-resistant Staphylococcus aureus” (Bioorg Med Chem, 2019).
Active and inactive are the calls of the source. The rule behind the calls is not given here.

Key:
[1] = target: T1, DNA gyrase (Escherichia coli) (UniProt P0AES6+P0AES4); assay: Inhibition of Escherichia coli DNA gyrase (A2B2 tetramer) assessed as Fraction supercoiled at 12.5 uM using relaxed pBR322 as substrate preincubated for 30 mins followed by enzyme addition by SYBR staining-based agarose gel electrophoresis method; assay type: protein-complex assay
Method in brief: (§1)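 Supercoiling of relaxed pBR322 by DNA gyrase, with products (relaxed, […], supercoiled) resolved by agarose gel electrophoresis. Supercoiled fraction quantified by densitometry. Mean ± SEM of 3 technical replicates.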

Staphylococcus aureus [2] = assay: Potentiation of ciprofloxacin-induced antibacterial activity against methicillin resistant Staphylococcus aureus USA300 JE2 assessed as fold reduction in ciprofloxacin EC50 incubated for 18 hrs in presence of 0.5 times MIC ciprofloxacin by broth microdilution method relative to ciprofloxacin; assay type: functional
Escherichia coli = assay: Inhibition of Escherichia coli DNA topoisomerase IV using supercoiled pQE80L as substrate at 12.5 uM incubated for 30 mins by ethidium bromide staining-based agarose gel electrophoresis method
[3] = target: T1, DNA gyrase (Escherichia coli); assay: Inhibition of Escherichia coli DNA gyrase (A2B2 tetramer) at 12.5 uM using relaxed pBR322 as substrate preincubated for 30 mins followed by enzyme addition by SYBR staining-based agarose gel electrophoresis method; assay type: protein-complex assay; method in brief: as §1
[4] = Ratio of EC50 for antibacterial activity against Escherichia coli K-12 BW25113 to EC50 for Staphylococcus aureus SH1000; assay type: functional
Staphylococcus aureus [5] = assay: Synergistic antibacterial activity against Staphylococcus aureus USA300 JE2 assessed as dose reduction index at 100 uM at 1:1 test compound to ciprofloxacin measured every 30 mins for 17 hrs; assay type: functional
Method in brief: (§2)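 OD600 recorded over 17 h at 37 °C. Exponential-phase growth rate used for dose–response EC50 fitting. Combination index and dose-reduction index calculated by the Chou–Talalay method versus fraction affected.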

Staphylococcus aureus [6] = assay: Synergistic antibacterial activity against Staphylococcus aureus USA300 JE2 assessed as ciprofloxacin dose reduction index at 100 uM at 1:1 test compound to ciprofloxacin measured every 30 mins for 17 hrs; assay type: functional; method in brief: as §2
[7] = test system: Staphylococcus aureus subsp. aureus USA300; assay: Inhibition of AddAB in Staphylococcus aureus USA300 JE2 transformed with pCN34 PrecA-gfp reporter plasmid assessed as inhibition of SOS response by measuring reduction in green fluorescence per cell at 66 uM measured at 15 mins interval for 17 hrs by GFP reporter gene assay
Method in brief: (§3)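 S. aureus JE2 carrying a recA-promoter GFP reporter. […] Cell number was read as OD600 and SOS activation as GFP fluorescence, then normalized as fluorescence per cell. Mean ± SEM, n = 3 biological replicates.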

[8] = Inhibition of N-terminal his6-tagged AddB (unknown origin) expressed in Escherichia coli BL21 cells transformed with pET28 plasmid by Western blot based pull down assay
Method in brief: (§4)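 Pulldown from E. coli SoluBL21 expressing StrepII-tagged AddA and His6-tagged AddB from pET28b+, induced overnight at 16 °C. Lysates were obtained by sonication and incubated with compound-functionalized Sepharose or DMSO-treated, Tris-quenched control beads. Beads were washed three times in lysis buffer and eluted in SDS-PAGE sample buffer. Western blots used anti-His6 and anti-StrepII detection.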

[9] = Inhibition of N-terminal strep2-tagged AddA (unknown origin) expressed in Escherichia coli BL21 cells transformed with pET28 plasmid by Western blot based pull down assay; method in brief: as §4
[10] = test system: Staphylococcus aureus subsp. aureus USA300; assay: Inhibition of AddAB in Staphylococcus aureus USA300 JE2 transformed with pCN34 PrecA-gfp reporter plasmid assessed as decrease in cell number at 66 uM measured at 15 mins interval for 17 hrs by GFP reporter gene assay; method in brief: as §3
Staphylococcus aureus [11] = assay: Synergistic antibacterial activity against Staphylococcus aureus USA300 JE2 assessed as dose reduction index at 100 uM at 1:2 test compound to ciprofloxacin measured every 30 mins for 17 hrs; assay type: functional; method in brief: as §2
Staphylococcus aureus [12] = assay: Synergistic antibacterial activity against Staphylococcus aureus USA300 JE2 assessed as ciprofloxacin dose reduction index at 100 uM at 1:2 test compound to ciprofloxacin measured every 30 mins for 17 hrs; assay type: functional; method in brief: as §2
[13] = test system: Staphylococcus aureus subsp. aureus USA300; conditions: JE2, 66 uM

| SMILES | fold change (FC) (Staphylococcus aureus [2]) | Ratio EC50 [4] | also measured |
| --- | --- | --- | --- |
| CCn1cc(C(=O)O)c(=O)c2cnc(N3CCN(C(=S)Nc4cccc(C(F)(F)F)c4)CC3)nc21 | >4 | >10 | Ratio [1]: 1.1; inhibition (Escherichia coli): inactive; inhibition [3]: inactive; Activity_index (Staphylococcus aureus [5]): 2.2; Activity_index (Staphylococcus aureus [6]): 1.8 |
| O=C(O)c1cn(C2CC2)c2cc(N3CCN(C(=S)Nc4cc(Cl)cc(Cl)c4)CC3)c(F)cc2c1=O | >3 | 2 - 5 |  |
| CCn1cc(C(=O)O)c(=O)c2cnc(N3CCN(C(=S)Nc4cc(C(F)(F)F)cc(C(F)(F)F)c4)CC3)nc21 | >4 | >10 |  |
| O=C(O)c1cn(C2CC2)c2cc(N3CCN(C(=S)Nc4ccc(C(F)(F)F)cc4)CC3)c(F)cc2c1=O | >3 | 2 - 5 | Ratio [1]: 1.2; inhibition (Escherichia coli): inactive; inhibition [3]: inactive; inhibition [7]: Active; inhibition [8]: Active; inhibition [9]: Active; inhibition [10]: Active; Activity_index (Staphylococcus aureus [6]): 2.9 |
| O=C(O)c1cn(C2CC2)c2cc(N3CCN(C(=S)Nc4cccc(F)c4)CC3)c(F)cc2c1=O | >3 | 2 - 5 |  |
| O=C(O)c1cn(C2CC2)c2cc(N3CCN(C(=S)Nc4ccc([N+](=O)[O-])cc4)CC3)c(F)cc2c1=O | 20 |  |  |
| CCn1cc(C(=O)O)c(=O)c2cnc(N3CCN(C(=O)Nc4ccccc4)CC3)nc21 | >4 |  | Ratio [1]: 1.1; inhibition (Escherichia coli): inactive; inhibition [3]: inactive |
| CCn1cc(C(=O)O)c(=O)c2cnc(N3CCN(C(=S)Nc4cccc(Cl)c4)CC3)nc21 | >4 | >10 | Ratio [1]: 1.1; Activity_index (Staphylococcus aureus [11]): 2; inhibition [3]: inactive; Activity_index (Staphylococcus aureus [12]): 2.2 |
| O=C(O)c1cn(C2CC2)c2cc(N3CCN(C(=S)Nc4cccc([N+](=O)[O-])c4)CC3)c(F)cc2c1=O | >4 |  |  |
| O=C(O)c1cn(C2CC2)c2cc(N3CCN(C(=S)Nc4cccc(C(F)(F)F)c4)CC3)c(F)cc2c1=O | >3 | 2 - 5 |  |
| CCn1cc(C(=O)O)c(=O)c2cnc(N3CCN(C(=S)Nc4cc(Cl)cc(Cl)c4)CC3)nc21 | >4 | >50 |  |
| CCn1cc(C(=O)O)c(=O)c2cnc(N3CCN(C(=S)Nc4ccc(C(F)(F)F)cc4)CC3)nc21 | >4 | >10 |  |
| O=C(O)c1cn(C2CC2)c2cc(N3CCN(C(=O)Nc4ccccc4)CC3)c(F)cc2c1=O |  |  | inhibition [8]: inactive; inhibition [9]: inactive |
| O=C(O)c1cn(C2CC2)c2cc(N3CCN(C(=S)Nc4cccc(Cl)c4)CC3)c(F)cc2c1=O | >3 | 2 - 5 |  |
| O=C(O)c1cn(C2CC2)c2cc(N3CCN(C(=S)Nc4cc(C(F)(F)F)cc(C(F)(F)F)c4)CC3)c(F)cc2c1=O | >4 |  |  |
| CCn1cc(C(=O)O)c(=O)c2cnc(N3CCN(C(=S)Nc4cccc(F)c4)CC3)nc21 | >4 | >10 |  |
| O=C(O)c1cn(C2CC2)c2cc(N3CCNCC3)c(F)cc2c1=O |  |  | inhibition (Escherichia coli): Active; inhibition [13]: Active; inhibition [10]: Active |
